From PubChem
NSD2 HMT inh: NSD2 histone methyltransferase inhibitors, primary screen, biochemical, AlphaScreen, single concentration, set 2; Histone-lysine N-methyltransferase NSD2 (Homo sapiens), O96028; NSD2 peptide methylation, 120 min; inhibition, % at 12.5 µM; hit rate 0.54% among 310,000; AID 743445, 2014; in the data active = inhibition above about 50%
XiGFP reactiv: activators of inactive X chromosome reactivation, primary screen, imaging, XiGFP fibroblasts, GFP high-content imaging, set 2. hit rate 0.055% among 360,000. XiGFP mouse fibroblasts, % GFP-positive cells imaging, 3 d; cells co-treated with 5-aza-dC sensitizer; scaled so ellipticine positive control = 100%. activation, % at 7.58 µM;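 active = mean normalized replicate activation at least 10% and every replicate at or above 10%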;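 note: 0% = median of on-plate neutral control wells and 100% = ellipticine 6 µM median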
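assay system = SV40-immortalized XiGFP fibroblast cells, line 68-5-11 | buffer or medium = DMEM plus 5-aza-dC sensitizer | doses = single-point pinned compound dosing | times = 3-day compound exposure, then 15 min fixation at room temperature | benchmarks = positive control ellipticine, 6 µM final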
esBAF inh: Bmi1 luciferase reporter increase in mESCs, primary screen, esBAF inhibitor project, mouse ES cells, Bmi1 luciferase knock-in, single point; 24 h; 100% = twice the neutral-well signal; reporter increase, % at 12.5 µM; hit rate 2% among 350,000; AID 602393, 2012; in the data active = activation above about 40%;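 note: 0% = median of the plate's neutral control wells and 100% = double that signal; a rise in the Bmi1 reporter signal indicates esBAF inhibition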
MITF act: activators of MITF-driven TRPM1 promoter reporter, primary screen, cell-based, SK-MEL-5, luciferase, single point; activation, % at 12.5 µM; AID 588334, 2011; SK-MEL-5 TRPM1-promoter luciferase, 24 h; % of positive control, neutral wells = 0; hit rate 0.75% among 300,000;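 active = mean activation of at least 80% with every replicate also reaching 80%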;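 note: 0% = neutral control wells and 100% = parthenolide positive control wells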
CASP6 VEID inh: human caspase-6 inhibitors, primary screen, biochemical, VEID-R110 fluorescence, single point, set 2 | purified caspase-6, Z-VEID-R110 cleavage fluorescence | hit rate 0.53% among 350,000 | AID 686996, 2013 | inhibition, % at 12.5 µM | P55212;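 active = mean inhibition across replicates at least about 35%, with every replicate also reaching that limit, limit read from the data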;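 note: 0% = median of neutral control wells and 100% = no fluorescence left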
Wnt bcat act: Wnt/beta-catenin pathway activators, primary screen, cell-based, plate reader, single point; Wnt/beta-catenin reporter cell assay, activator; activation, % at 9.35 µM; hit rate 1.2% among 300,000; AID 743398, 2014; in the data active = activation above about 30%, passing the limit was not always enough;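 note: 0% = neutral control wells and 100% = positive control wells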
Alpha artifact: AlphaScreen signal interference with preloaded methylated product, dose response, artefact control for NSD2 inhibitor project, biochemical, cherry-picked samples; shares compounds with NSD2 HMT inh; AlphaScreen artifact counterscreen, preloaded methylated H4 peptide; AC35, µM (doses to about 10 µM), inactives show at the highest dose activity change, negative = signal loss; hit rate 9.4% among 1,500; AID 1053174, 2014; call rule not given here
* marks the source's active call; other numbers are inactive results. Compounds with a hit are over-represented: about 3% of the library has one in this group of screens.

What do the screens show for `C=CCn1c(SCc2ccc3c(c2)OCO3)nc2scc(-c3ccco3)c2c1=O`?
NSD2 HMT inh: 117*; esBAF inh: 9; Alpha artifact: -3%

Results for COc1cc(NC(=O)c2c(F)c(F)c(F)c(F)c2F)c(OC)cc1Cl ?
NSD2 HMT inh: 2; esBAF inh: -12; MITF act: -39

Results for Cc1ccc(NC2CCCN(C(=O)c3ccccc3N3CCOCC3)C2)cc1C (configuration not stated) ?
NSD2 HMT inh: 9; XiGFP reactiv: 0; esBAF inh: 0; MITF act: -1; CASP6 VEID inh: 1; Wnt bcat act: 0

What do the screens show for `COC(=O)[C@]12C[C@H](CC(=O)NCc3cccs3)C(=O)N(Cc3ccccc3)C1=C[C@H](C1CCCC1)O[C@@H]2C`?
NSD2 HMT inh: 0; XiGFP reactiv: 0; CASP6 VEID inh: -4; Wnt bcat act: -1

What do the screens show for `CO[C@@H]1CN(C)C(=O)c2cc(NC(=O)c3cnccn3)ccc2OC[C@@H](C)NC[C@H]1C`?
XiGFP reactiv: 0; esBAF inh: 0; CASP6 VEID inh: 2

What do the screens show for `COc1ccc(NC(=S)Nc2cccc3cnccc23)cc1`?
NSD2 HMT inh: 55*; XiGFP reactiv: 0; esBAF inh: 20; MITF act: 2; Alpha artifact: 4%

What do the screens show for `CC(C)NC(=O)Nc1ccc2c(c1)CC(=O)N(C)C[C@H](C)[C@H](CN(C)C(=O)OC(C)(C)C)O2`?
XiGFP reactiv: 0

How did O=C(NNC(=O)c1cccs1)c1ccc(Cl)c([N+](=O)[O-])c1 do in these assays?
NSD2 HMT inh: 54*; XiGFP reactiv: 0; MITF act: -11; CASP6 VEID inh: 1; Wnt bcat act: 2; Alpha artifact: -6%

What do the screens show for `CN(C)S(=O)(=O)N1CCC(Oc2cccc(C(=O)NC3CCCCCC3)c2)CC1`?
NSD2 HMT inh: -1; XiGFP reactiv: 0; esBAF inh: 0; MITF act: -39; CASP6 VEID inh: 4; Wnt bcat act: -4

What do the screens show for `CCc1nnc(NC(=O)C2CCCCC2)s1`?
NSD2 HMT inh: 2; MITF act: 22

How did CCOC(=O)CN(C(=O)COc1nc(-c2ccccc2)cc(C)c1C#N)c1ccccc1 do in these assays?
NSD2 HMT inh: 71*; XiGFP reactiv: 0; MITF act: -9; CASP6 VEID inh: 1; Wnt bcat act: 0; Alpha artifact: -1%

How did COc1cc2c(cc1OC)[C@@H]1Cc3cc4c(cc3[C@H](C2)N1C)OCO4 do in these assays?
XiGFP reactiv: 0; esBAF inh: -7; MITF act: -3; CASP6 VEID inh: -4; Wnt bcat act: 0

Results for Cc1ccc(NC2=CC(=O)C(=O)c3ccccc32)cc1 ?
NSD2 HMT inh: 65*; esBAF inh: 40; MITF act: -94; Wnt bcat act: 73*; Alpha artifact: 0%

What do the screens show for `COc1ccc(C(=O)O)cc1S(=O)(=O)Nc1cc(S(=O)(=O)Nc2ccc(C)c(Cl)c2)ccc1Cl`?
NSD2 HMT inh: 2

How did C[C@H]1CCCCO[C@H](CN(C)C(=O)Nc2ccc3c(c2)OCO3)[C@@H](C)CN([C@@H](C)CO)C(=O)c2cc(NS(C)(=O)=O)ccc2O1 do in these assays?
XiGFP reactiv: 0; esBAF inh: -2; CASP6 VEID inh: -1

What do the screens show for `Cc1cc(Nc2ccc(Cl)cc2)nc(N)n1`?
NSD2 HMT inh: -1; esBAF inh: 36; MITF act: 53

How did COc1ccc(NC(=O)N2C[C@@H](O)COC[C@H]3O[C@@H](CC(=O)NC4Cc5ccccc5C4)CC[C@@H]32)cc1 do in these assays?
XiGFP reactiv: 0; esBAF inh: 0; CASP6 VEID inh: 1

Results for CC(=O)C1=C(C)OC2(O)c3ccccc3C(=O)C12O (configuration not stated) ?
NSD2 HMT inh: 90*; XiGFP reactiv: 0; CASP6 VEID inh: 30; Wnt bcat act: -2; Alpha artifact: -1%

Results for NS(=O)(=O)c1ccc(N2N=C(c3ccccc3)CC2c2ccccc2Br)cc1 (configuration not stated) ?
XiGFP reactiv: 0; esBAF inh: -7; MITF act: 2; CASP6 VEID inh: 7; Wnt bcat act: -2

Results for O=C(Nc1ccc(F)c(Cl)c1)c1cc(C2CCCN(S(=O)(=O)c3cccs3)C2)on1 (configuration not stated) ?
NSD2 HMT inh: 1; XiGFP reactiv: 0; esBAF inh: 11; CASP6 VEID inh: 4; Wnt bcat act: -1

What do the screens show for `COc1cccc(NC(=O)c2oc3ccccc3c2NC(C)=O)c1`?
NSD2 HMT inh: 0; esBAF inh: 32; MITF act: 68; CASP6 VEID inh: -1; Wnt bcat act: 14

How did C=CCN(CC=C)Cc1c(O)ccc2c1oc(=O)c1ccccc12 do in these assays?
NSD2 HMT inh: 51*; esBAF inh: 7; MITF act: 9; Alpha artifact: 11%

What do the screens show for `COc1ccc(/C=N/NC(=O)c2nn(-c3ccccc3)c(=O)c3c(N)scc23)cc1`?
NSD2 HMT inh: 100*; esBAF inh: -5; Alpha artifact: -10%

What do the screens show for `COc1cn(-c2ccccc2)nc1C(=O)NCc1ccccc1`?
NSD2 HMT inh: 79*; XiGFP reactiv: 0; esBAF inh: 6; MITF act: 1; CASP6 VEID inh: -1; Wnt bcat act: 0; Alpha artifact: -4%

Results for CCN(CC)CCCNc1ncnc2scc(-c3ccc(F)cc3)c12 ?
NSD2 HMT inh: 63*; XiGFP reactiv: 0; esBAF inh: 6; MITF act: -3; CASP6 VEID inh: -2; Wnt bcat act: 1; Alpha artifact: -3%

How did COC(=O)[C@H]1[C@H](CO)[C@H]2Cn3c(ccc(-c4ccccc4F)c3=O)[C@H]2N1Cc1ccncc1 do in these assays?
XiGFP reactiv: 0; esBAF inh: -3; CASP6 VEID inh: 2
